In ChEMBL document CHEMBL3352186, “Modification and biological evaluation of thiazole derivatives as novel inhibitors of metastatic cancer cell migration and invasion” (J Med Chem, 2014):
The source made the active and inactive calls. No cut-off for these calls is given here.

Assays:
MDA-MB-231 [1] = assay: Cytotoxicity against human MDA-MB-231 cells assessed as survival at 1 uM after 5 days; assay type: functional; conditions: MDA-MB-231, 120 h, read-out: Survival
MDA-MB-231 [2] = assay: Antimigratory activity in human MDA-MB-231 cells after 24 hrs using transwell system by light microscopy; assay type: functional, cell-based; conditions: MDA-MB-231, 24 h
Method in brief: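 Transwell chambers: 2.5×10^4 cells in serum-free, phenol red-free medium in the upper chamber, with DMEM + 5% FBS below as chemoattractant. Compounds at 10^-8, 10^-7, 10^-6 and 10^-5 M, with 0.1% DMSO vehicle, for 24 h. Membranes were scrubbed, formalin-fixed, methanol-permeabilized and stained with 0.1% crystal violet. Migrated cells were counted by light microscopy per 100× field as % of vehicle. IC50 is the concentration giving 50% migration inhibition.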

Chorioallantoic membrane = assay: Antiangiogenic activity in chicken egg embryo assessed as inhibition of bFGF/VEGF-induced angiogenesis in chorioallantoic membrane after 3 days; assay type: functional; conditions: Gallus gallus
Method in brief: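 Fertilized chick embryos were incubated at 37.5 °C for 3 days, removed from the shell, and kept 7 further days. Each compound was added to a collagen plug containing bFGF (10 ng/plug) plus VEGF (30 ng/plug) and placed on the CAM of 10-day embryos for 3 days. PBS was the negative control. Plugs were imaged and scored masked on a 0–3 angiogenesis scale, reported as mean ± SEM, and analysed by one-way ANOVA with Dunnett's test.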

MDA-MB-231 [3] = assay: Antiinvasive activity in human MDA-MB-231 cells at 10 uM after 24 hrs by matrigel assay; assay type: functional; conditions: MDA-MB-231, 24 h
Method in brief: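 Cells serum-starved 24 h, trypsinized and resuspended in medium with DMSO or compound; 2.5×10^4 cells/well seeded on Matrigel-coated inserts. Bottom well held 10% FBS medium with DMSO or 10 μM compound. After 24 h, non-invaded cells were scrubbed off and invaded cells fixed (4% formaldehyde, 10 min, RT), stained with 0.04% crystal violet and counted at 100× in five random fields. Result is % invasion relative to DMSO.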

HeLa (Homo sapiens) = assay: Induction of disorganization of actin filaments in human HeLa cells assessed as decrease in F-actin staining intensity near cell membrane at 10^-6 M by phalloidin staining
MDA-MB-231 [4] = assay: Antimigratory activity in human MDA-MB-231 cells over-expressed with fascin assessed as inhibition of cell migration at 10 uM after 24 hrs by Transwell assay

SMILES | viability at 1 µM (MDA-MB-231 [1]) [%] | IC50 (MDA-MB-231 [2]) [nM] | inhibition (Chorioallantoic membrane) | inhibition at 10 µM (MDA-MB-231 [3]) [%] | Activity (HeLa (Homo sapiens)) | inhibition (MDA-MB-231 [4])
COc1ccc(C(=O)N(C)c2nc(-c3cc(OC)c(OC)c(OC)c3)cs2)cc1 | 100 | 312 | – | – | – | –
COc1cc(-c2cs/c(=N\C(=O)c3ccccc3)n2C)cc(OC)c1OC | 88.4 | 1070 | – | – | – | –
C#CCn1c(-c2ccc(C)cc2C)cs/c1=N\C(=O)c1ccccc1 | 70.2 | 3890 | – | – | – | –
C#CCn1c(-c2ccccc2)cs/c1=N\C(=O)c1ccccc1 | 63 | 2780 | – | – | – | –
CCCCCCCCCCCCn1c(-c2ccc(C)cc2C)cs/c1=N\C(=O)c1ccccc1 | 110 | 24 | Active | > 50 | Active | –
C=CCn1c(-c2ccccc2)cs/c1=N\C(=O)c1ccccc1 | 64.8 | 1200 | – | – | – | –
Cc1s/c(=N\C(=O)c2ccccc2)n(C)c1-c1ccc(F)cc1 | 83.8 | 847 | – | – | – | –
CCCN(C(=O)c1ccccc1)c1nc(-c2ccccc2)cs1 | 116 | 77 | – | > 50 | Active | –
C=CCn1c(-c2ccc(C)cc2C)cs/c1=N\C(=O)c1ccccc1 | 115 | 456 | – | – | – | –
Cn1c(C2CC2)cs/c1=N\C(=O)c1ccccc1 | 90.7 | 104 | – | – | – | –
Cc1csc(NC(=O)c2ccccc2)n1 | 103 | 12000 | – | – | – | –
Cn1c(-c2ccc(Br)cc2)cs/c1=N\C(=O)c1ccccc1 | 59.3 | 125 | – | – | – | –
COc1ccc(C(=O)N(C)c2nc(-c3cc(OC)c(OC)c(OC)c3)cs2)cc1OC | 102 | > 25000 | – | – | – | –
COc1ccc(C(=O)Nc2nc(-c3cc(OC)c(OC)c(OC)c3)cs2)cc1 | 93.8 | > 25000 | – | – | – | –
COc1cccc(C(=O)Nc2nc(-c3cc(OC)c(OC)c(OC)c3)cs2)c1 | 92.6 | 14000 | – | – | – | –
CCCCCCn1c(-c2ccc(C)cc2C)cs/c1=N\C(=O)c1ccccc1 | 90 | 45 | Active | > 50 | Active | inactive

SMILES | viability at 1 µM (MDA-MB-231 [1]) [%] | IC50 (MDA-MB-231 [2]) [nM] | inhibition (Chorioallantoic membrane) | inhibition at 10 µM (MDA-MB-231 [3]) [%] | Activity (HeLa (Homo sapiens)) | inhibition (MDA-MB-231 [4])
O=C(Nc1nc(-c2ccccc2Cl)cs1)c1ccccc1 | 102 | 15000 | – | – | – | –
Cc1s/c(=N\C(=O)c2ccccc2)n(C)c1-c1ccccc1 | 68.4 | 197 | – | – | – | –
COc1ccccc1C(=O)Nc1nc(-c2cc(OC)c(OC)c(OC)c2)cs1 | 104 | 8500 | – | – | – | –
Cc1ccc(-c2csc(NS(=O)(=O)c3ccccc3)n2)c(C)c1 | 137 | 11000 | – | – | – | –
CCn1c(-c2ccccc2)cs/c1=N\C(=O)c1ccccc1 | 68.5 | 51.5 | – | – | – | –
COc1ccc(C(=O)/N=c2\scc(-c3cc(OC)c(OC)c(OC)c3)n2C)cc1 | 106 | 8040 | – | – | – | –
Cc1ccc(-c2cs/c(=N\S(=O)(=O)c3ccccc3)n2C)c(C)c1 | 92.4 | 1460 | – | – | – | –
CCCn1c(-c2ccc(C)cc2C)cs/c1=N\C(=O)c1ccccc1 | 85 | 292 | – | – | – | –
COc1ccc(C(=O)Nc2nc(-c3cc(OC)c(OC)c(OC)c3)cs2)c(OC)c1 | 93.8 | > 50000 | – | – | – | –
Cc1ccc(-c2cs/c(=N\C(=O)c3ccccc3)n2C)c(C)c1 | 101 | 218 | – | > 50 | – | –
CN(C(=O)c1ccccc1)c1nc(-c2ccc(Br)cc2)cs1 | 65.4 | 317 | – | – | – | –
COc1cc(-c2csc(NC(=O)c3cccc(OC)c3OC)n2)cc(OC)c1OC | 90.1 | 15000 | – | – | – | –
COc1cc(-c2csc(N(C)C(=O)c3cccc(OC)c3OC)n2)cc(OC)c1OC | 118 | 108 | – | – | – | –
O=C(Nc1nc(-c2cc(C(F)(F)F)cc(C(F)(F)F)c2)cs1)c1ccccc1 | 85.8 | 336 | – | – | – | –
Cn1c(-c2cccc(Br)c2)cs/c1=N\C(=O)c1ccccc1 | 94.4 | 302 | – | – | – | –
Cc1ccc(-c2csc(N(C)S(=O)(=O)c3ccccc3)n2)c(C)c1 | 117 | > 25000 | – | – | – | –
